# Test results from ChEMBL document CHEMBL1154067, “Antiviral and cytotoxic activities of aminoarylazo compounds and aryltriazene derivatives” (Bioorg Med Chem, 2009).
# Active and inactive are the calls of the source.
# Test system: MT4
# Assay: Cytotoxicity against human MT4 cells after 96 hrs by MTT assay
# Assay type: cell-based
# Conditions: mt4, 96 h
# Summary of the method: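 Exponentially growing mock-infected MT-4 seeded at 1 × 10^5 cells/mL in RPMI-1640 with 10% FCS, penicillin and streptomycin. Incubated with or without serial compound dilutions at 37 °C, 5% CO2. Viability by MTT after 96 h. CC50 = concentration reducing viability 50%.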
row,Compound,CC50 [µM]
1,FC(F)(F)c1cccc(N(C[C@@H]2CCCN3CCCC[C@H]23)/N=N/c2ccccc2)c1,17
2,CN(C)CCCN(/N=N/c1ccccc1)c1ccccc1,33
3,Cc1ccc(/N=N/c2ccc(NCCCN(C)C)cc2)cc1,17
4,CN(C)CCCN(/N=N/c1ccc([N+](=O)[O-])cc1)c1ccccc1,20

# Test system: not listed separately
# Assay: Cytotoxicity against MDBK cells after 48 to 96 hrs by MTT assay
# Assay type: cell-based, Bos taurus
# Conditions: cattle, mdbk
# Summary of the method: (§1)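 Mock-infected cells in maintenance medium, MDBK at 6 × 10^5 and BHK at 1 × 10^6 cells/mL initial density, with or without serial compound dilutions. Run in parallel with antiviral assays. Viability by MTT after 48–96 h at 37 °C, 5% CO2. CC50 = concentration reducing viability 50%.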
row,Compound,CC50 [µM]
1,FC(F)(F)c1cccc(N(C[C@@H]2CCCN3CCCC[C@H]23)/N=N/c2ccccc2)c1,22
2,CN(C)CCCN(/N=N/c1ccccc1)c1ccccc1,95
3,Cc1ccc(/N=N/c2ccc(NCCCN(C)C)cc2)cc1,> 100
4,CN(C)CCCN(/N=N/c1ccc([N+](=O)[O-])cc1)c1ccccc1,39

# Test system: Bovine viral diarrhea virus 1
# Assay: Antiviral activity against Bovine viral diarrhea virus infected in MDBK cells assessed as inhibition of virus-induced cytopathicity after 3 to 4 days by MTT assay
# Assay type: functional, organism-based
# Conditions: Bovine viral diarrhea virus isolates and strains
row,Compound,EC50 [µM]
1,FC(F)(F)c1cccc(N(C[C@@H]2CCCN3CCCC[C@H]23)/N=N/c2ccccc2)c1,> 22
2,CN(C)CCCN(/N=N/c1ccccc1)c1ccccc1,≥ 95
3,Cc1ccc(/N=N/c2ccc(NCCCN(C)C)cc2)cc1,> 100
4,CN(C)CCCN(/N=N/c1ccc([N+](=O)[O-])cc1)c1ccccc1,≥ 39

# Test system: Yellow fever virus
# Assay: Antiviral activity against Yellow fever virus infected in BHK-21 cells assessed as inhibition of virus-induced cytopathicity after 3 to 4 days by MTT assay
# Assay type: functional, organism-based
# Conditions: not given
row,Compound,EC50 [µM]
1,FC(F)(F)c1cccc(N(C[C@@H]2CCCN3CCCC[C@H]23)/N=N/c2ccccc2)c1,23
2,CN(C)CCCN(/N=N/c1ccccc1)c1ccccc1,> 50
3,Cc1ccc(/N=N/c2ccc(NCCCN(C)C)cc2)cc1,> 100
4,CN(C)CCCN(/N=N/c1ccc([N+](=O)[O-])cc1)c1ccccc1,≥ 36

# Test system: Mammalian orthoreovirus 1
# Assay: Antiviral activity against Reovirus-1 infected in BHK-21 cells assessed as inhibition of virus-induced cytopathicity after 3 to 4 days by MTT assay
# Assay type: functional, organism-based
# Conditions: Mammalian orthoreovirus 1, BHK-21
# Summary of the method: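 BHK-21 cells seeded at 5 × 10^4 cells/well, grown overnight to confluent monolayers at 37 °C in 5% CO2, then infected at m.o.i. 0.01 in serum-free medium. One hour later, MEM Earle's with 1% final inactivated FCS added, with or without serial compound dilutions. Viability read by MTT after 3–4 days at 37 °C. EC50 is the concentration giving 50% protection from cytopathogenicity.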
row,Compound,EC50 [µM]
1,FC(F)(F)c1cccc(N(C[C@@H]2CCCN3CCCC[C@H]23)/N=N/c2ccccc2)c1,> 40
2,CN(C)CCCN(/N=N/c1ccccc1)c1ccccc1,> 50
3,Cc1ccc(/N=N/c2ccc(NCCCN(C)C)cc2)cc1,> 100
4,CN(C)CCCN(/N=N/c1ccc([N+](=O)[O-])cc1)c1ccccc1,> 36

# Test system: Vero
# Assay: Cytotoxicity against african green monkey Vero 76 cells by crystal violet staining
# Assay type: cell-based
# Conditions: chlorocebus sabaeus, vero
# Summary of the method: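 Mock-infected Vero 76 seeded at 4 × 10^5 cells/mL, run in parallel with plaque assays, with or without serial compound dilutions. Cell number of monolayers determined by crystal violet staining. CC50 = concentration reducing viable cell number 50%.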
row,Compound,CC50 [µM]
1,FC(F)(F)c1cccc(N(C[C@@H]2CCCN3CCCC[C@H]23)/N=N/c2ccccc2)c1,75
2,CN(C)CCCN(/N=N/c1ccccc1)c1ccccc1,35
3,Cc1ccc(/N=N/c2ccc(NCCCN(C)C)cc2)cc1,50
4,CN(C)CCCN(/N=N/c1ccc([N+](=O)[O-])cc1)c1ccccc1,40

# Test system: Coxsackievirus B2
# Assay: Antiviral activity against Coxsackie virus type B2 virus infected in african green monkey Vero-76 cells after 3 days by plaque reduction assay
# Assay type: functional, organism-based
# Conditions: Enterovirus B, Vero 76, 72 h
# Summary of the method: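 Vero 76 cells seeded at 2 × 10^5 cells/well, grown overnight to confluence at 37 °C in 5% CO2, then infected at 50–100 PFU/well. Unadsorbed virus removed. Overlay of DMEM with 1% inactivated FCS and 0.75% methylcellulose, with or without serial compound dilutions. After 3 days at 37 °C, fixed and stained with crystal violet in PBS/50% ethanol; plaques counted. EC50 is the concentration reducing plaque number by 50%.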
row,Compound,EC50 [µM]
1,FC(F)(F)c1cccc(N(C[C@@H]2CCCN3CCCC[C@H]23)/N=N/c2ccccc2)c1,> 75
2,CN(C)CCCN(/N=N/c1ccccc1)c1ccccc1,6
3,Cc1ccc(/N=N/c2ccc(NCCCN(C)C)cc2)cc1,> 50
4,CN(C)CCCN(/N=N/c1ccc([N+](=O)[O-])cc1)c1ccccc1,> 40

# Test system: Respiratory syncytial virus
# Assay: Antiviral activity against Respiratory syncytial virus A2 infected in Vero-76 cells after 5 days by plaque reduction assay
# Assay type: functional, organism-based
# Conditions: human respiratory syncytial virus, A2, Vero 76, 120 h
row,Compound,EC50 [µM]
1,FC(F)(F)c1cccc(N(C[C@@H]2CCCN3CCCC[C@H]23)/N=N/c2ccccc2)c1,> 75
2,CN(C)CCCN(/N=N/c1ccccc1)c1ccccc1,> 35
3,Cc1ccc(/N=N/c2ccc(NCCCN(C)C)cc2)cc1,> 50
4,CN(C)CCCN(/N=N/c1ccc([N+](=O)[O-])cc1)c1ccccc1,> 40

# Test system: Human alphaherpesvirus 1
# Assay: Antiviral activity against HSV1 infected in Vero-76 cells after 3 days by plaque reduction assay
# Assay type: functional, organism-based
# Conditions: Human alphaherpesvirus 1, Vero 76, 72 h
row,Compound,EC50 [µM]
1,FC(F)(F)c1cccc(N(C[C@@H]2CCCN3CCCC[C@H]23)/N=N/c2ccccc2)c1,> 75
2,CN(C)CCCN(/N=N/c1ccccc1)c1ccccc1,12
3,Cc1ccc(/N=N/c2ccc(NCCCN(C)C)cc2)cc1,> 50
4,CN(C)CCCN(/N=N/c1ccc([N+](=O)[O-])cc1)c1ccccc1,> 40

# Test system: not listed separately
# Assay: Cytotoxicity against hamster BHK21 cells assessed as reduction in cell viability after 48 to 96 hrs by MTT assay
# Assay type: cell-based, Mesocricetus auratus, BHK-21
# Conditions: bhk-21
# Summary of the method: as §1
row,Compound,CC50 [µM]
1,FC(F)(F)c1cccc(N(C[C@@H]2CCCN3CCCC[C@H]23)/N=N/c2ccccc2)c1,40
2,CN(C)CCCN(/N=N/c1ccccc1)c1ccccc1,50
3,Cc1ccc(/N=N/c2ccc(NCCCN(C)C)cc2)cc1,> 100
4,CN(C)CCCN(/N=N/c1ccc([N+](=O)[O-])cc1)c1ccccc1,36

# Test system: Poliovirus 1
# Assay: Antiviral activity against Human poliovirus 1 strain Sabin after 2 days by plaque reduction assay
# Assay type: functional
# Conditions: not given
row,Compound,Activity
1,Cc1ccc(/N=N/c2ccc(NCCCN(C)C)cc2)cc1,inactive

# Same assay, conditions: Enterovirus C, 48 h
row,Compound,EC50 [µM]
1,FC(F)(F)c1cccc(N(C[C@@H]2CCCN3CCCC[C@H]23)/N=N/c2ccccc2)c1,> 75
2,CN(C)CCCN(/N=N/c1ccccc1)c1ccccc1,> 35
3,CN(C)CCCN(/N=N/c1ccc([N+](=O)[O-])cc1)c1ccccc1,> 40

# Test system: Human immunodeficiency virus 1
# Assay: Antiviral activity against HIV1 infected in human MT4 cells assessed as inhibition of virus-induced cytopathicity after 4 days by MTT assay
# Assay type: functional, organism-based
# Conditions: not given
row,Compound,inhibition
1,FC(F)(F)c1cccc(N(C[C@@H]2CCCN3CCCC[C@H]23)/N=N/c2ccccc2)c1,inactive
2,CN(C)CCCN(/N=N/c1ccccc1)c1ccccc1,inactive
3,Cc1ccc(/N=N/c2ccc(NCCCN(C)C)cc2)cc1,inactive
4,CN(C)CCCN(/N=N/c1ccc([N+](=O)[O-])cc1)c1ccccc1,inactive

# Test system: Vesicular stomatitis virus
# Assay: Antiviral activity against Vesicular stomatitis virus after 2 days by plaque reduction assay
# Assay type: functional, organism-based
# Conditions: not given
row,Compound,Activity
1,FC(F)(F)c1cccc(N(C[C@@H]2CCCN3CCCC[C@H]23)/N=N/c2ccccc2)c1,inactive
2,CN(C)CCCN(/N=N/c1ccccc1)c1ccccc1,inactive
3,Cc1ccc(/N=N/c2ccc(NCCCN(C)C)cc2)cc1,inactive
4,CN(C)CCCN(/N=N/c1ccc([N+](=O)[O-])cc1)c1ccccc1,inactive

# Test system: Vaccinia virus
# Assay: Antiviral activity against Vaccinia virus after 3 days by plaque reduction assay
# Assay type: functional, organism-based
# Conditions: Orthopoxvirus vaccinia
row,Compound,Activity
1,FC(F)(F)c1cccc(N(C[C@@H]2CCCN3CCCC[C@H]23)/N=N/c2ccccc2)c1,inactive
2,CN(C)CCCN(/N=N/c1ccccc1)c1ccccc1,inactive
3,Cc1ccc(/N=N/c2ccc(NCCCN(C)C)cc2)cc1,inactive
4,CN(C)CCCN(/N=N/c1ccc([N+](=O)[O-])cc1)c1ccccc1,inactive
